Laboratory results published in ChEMBL document CHEMBL4261658, “4-Hydroxy-3-nitro-5-ureido-benzenesulfonamides Selectively Target the Tumor-Associated Carbonic Anhydrase Isoforms IX and XII Showing Hypoxia-Enhanced Antiproliferative Profiles” (J Med Chem, 2018).

How the values were obtained:
Carbonic anhydrase 9 = Carbonic anhydrase 9 (Homo sapiens, UniProt Q16790); assay: Inhibition of carbonic anhydrase 9 (unknown origin) preincubated for 15 mins by stopped flow CO2 hydration assay
Carbonic anhydrase 12 = Carbonic anhydrase 12 (Homo sapiens, UniProt O43570)
Carbonic anhydrase 12, sequence (O43570 whole entry): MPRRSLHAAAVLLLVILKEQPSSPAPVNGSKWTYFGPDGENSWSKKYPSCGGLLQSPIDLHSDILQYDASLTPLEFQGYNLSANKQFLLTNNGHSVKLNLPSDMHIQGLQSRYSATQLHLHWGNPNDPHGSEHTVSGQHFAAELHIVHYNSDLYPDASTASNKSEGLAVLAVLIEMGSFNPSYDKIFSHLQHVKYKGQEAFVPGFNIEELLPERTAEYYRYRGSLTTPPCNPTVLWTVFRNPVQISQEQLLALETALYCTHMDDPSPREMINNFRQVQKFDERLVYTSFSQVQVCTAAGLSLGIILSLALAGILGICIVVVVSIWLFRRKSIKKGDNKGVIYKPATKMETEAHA

HT-29 [1] = assay: Cytotoxicity against human HT-29 cells assessed as reduction in cell viability after 48 hrs under normoxic conditions by MTT assay; type: functional, cell-based; settings: for IC50: HT-29, 48 h
Procedure, shortened: (§1)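 Cells cultured in high-glucose DMEM with 20% FBS at 37 °C and 5% CO2, seeded at 1x10^4/well, then dosed 24 h later (0–200 μM) for 48 h. Hypoxia: 1% O2, 5% CO2, balance N2 in a hypoxic workstation; normoxia: 20% O2 in air, 5% CO2. MTT (1 mg/ml) for 30 min at 37 °C, formazan dissolved in DMSO, A550. Untreated control set to 100%; quadruplicates, ≥3 cell batches, mean ± S.E.M.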

MDA-MB-231 [2] = assay: Cytotoxicity against human MDA-MB-231 cells assessed as reduction in cell viability after 48 hrs under normoxic conditions by MTT assay; type: functional, cell-based; settings: for IC50: MDA-MB-231, 48 h; procedure, shortened: as §1
PC-3 [3] = assay: Cytotoxicity against human PC3 cells assessed as reduction in cell viability after 48 hrs under normoxic conditions by MTT assay; type: functional, cell-based; settings: for IC50: PC-3, 48 h; procedure, shortened: as §1
HT-29 [4] = assay: Cytotoxicity against human HT-29 cells assessed as reduction in cell viability after 48 hrs under hypoxic conditions by MTT assay; type: functional, cell-based; settings: for IC50: HT-29, 48 h; procedure, shortened: as §1
MDA-MB-231 [5] = assay: Cytotoxicity against human MDA-MB-231 cells assessed as reduction in cell viability after 48 hrs under hypoxic conditions by MTT assay; type: functional, cell-based; settings: for IC50: MDA-MB-231, 48 h; procedure, shortened: as §1
PC-3 [6] = assay: Cytotoxicity against human PC3 cells assessed as reduction in cell viability after 48 hrs under hypoxic conditions by MTT assay; type: functional, cell-based; settings: for IC50: PC-3, 48 h; procedure, shortened: as §1
MDA-MB-231 [7] = assay: Cytotoxicity against human MDA-MB-231 cells assessed as cell viability at 200 uM after 48 hrs under hypoxic conditions by MTT assay (reference value: 100%); type: functional; settings: MDA-MB-231, 48 h, read-out: Activity; procedure, shortened: as §1
MDA-MB-231 [8] = assay: Cytotoxicity against human MDA-MB-231 cells assessed as cell viability at 30 uM after 48 hrs under normoxic conditions by MTT assay (reference value: 100%); type: functional; settings: MDA-MB-231, 48 h, read-out: Activity; procedure, shortened: as §1
MDA-MB-231 [9] = assay: Cytotoxicity against human MDA-MB-231 cells assessed as cell viability at 100 uM after 48 hrs under normoxic conditions by MTT assay (reference value: 100%); type: functional; settings: MDA-MB-231, 48 h, read-out: Activity; procedure, shortened: as §1
MDA-MB-231 [10] = assay: Cytotoxicity against human MDA-MB-231 cells assessed as cell viability at 200 uM after 48 hrs under normoxic conditions by MTT assay (reference value: 100%); type: functional; settings: MDA-MB-231, 48 h, read-out: Activity; procedure, shortened: as §1
MDA-MB-231 [11] = assay: Cytotoxicity against human MDA-MB-231 cells assessed as cell viability at 100 uM after 48 hrs under hypoxic conditions by MTT assay (reference value: 100%); type: functional; settings: MDA-MB-231, 48 h, read-out: Activity; procedure, shortened: as §1
MDA-MB-231 [12] = assay: Cytotoxicity against human MDA-MB-231 cells assessed as cell viability at 30 uM after 48 hrs under hypoxic conditions by MTT assay (reference value: 100%); type: functional; settings: MDA-MB-231, 48 h, read-out: Activity; procedure, shortened: as §1
PC-3 [13] = assay: Cytotoxicity against human PC3 cells assessed as cell viability at 30 uM after 48 hrs under normoxic conditions by MTT assay (reference value: 100%); type: functional; settings: PC-3, 48 h, read-out: Activity; procedure, shortened: as §1
PC-3 [14] = assay: Cytotoxicity against human PC3 cells assessed as cell viability at 100 uM after 48 hrs under normoxic conditions by MTT assay (reference value: 100%); type: functional; settings: PC-3, 48 h, read-out: Activity; procedure, shortened: as §1
PC-3 [15] = assay: Cytotoxicity against human PC3 cells assessed as cell viability at 200 uM after 48 hrs under normoxic conditions by MTT assay (reference value: 100%); type: functional; settings: PC-3, 48 h, read-out: Activity; procedure, shortened: as §1
PC-3 [16] = assay: Cytotoxicity against human PC3 cells assessed as cell viability at 30 uM after 48 hrs under hypoxic conditions by MTT assay (reference value: 100%); type: functional; settings: PC-3, 48 h, read-out: Activity; procedure, shortened: as §1
PC-3 [17] = assay: Cytotoxicity against human PC3 cells assessed as cell viability at 100 uM after 48 hrs under hypoxic conditions by MTT assay (reference value: 100%); type: functional; settings: PC-3, 48 h, read-out: Activity; procedure, shortened: as §1
PC-3 [18] = assay: Cytotoxicity against human PC3 cells assessed as cell viability at 200 uM after 48 hrs under hypoxic conditions by MTT assay (reference value: 100%); type: functional; settings: PC-3, 48 h, read-out: Activity; procedure, shortened: as §1
HT-29 [19] = assay: Cytotoxicity against human HT-29 cells assessed as cell viability at 30 uM after 48 hrs under normoxic conditions by MTT assay (reference value: 100%); type: functional; settings: Homo sapiens, HT-29, 48 h; read-out: Activity; procedure, shortened: as §1
HT-29 [20] = assay: Cytotoxicity against human HT-29 cells assessed as cell viability at 100 uM after 48 hrs under normoxic conditions by MTT assay (reference value: 100%); type: functional; settings: Homo sapiens, HT-29, 48 h; read-out: Activity; procedure, shortened: as §1
HT-29 [21] = assay: Cytotoxicity against human HT-29 cells assessed as cell viability at 200 uM after 48 hrs under normoxic conditions by MTT assay (reference value: 100%); type: functional; settings: Homo sapiens, HT-29, 48 h; read-out: Activity; procedure, shortened: as §1
HT-29 [22] = assay: Cytotoxicity against human HT-29 cells assessed as cell viability at 30 uM after 48 hrs under hypoxic conditions by MTT assay (reference value: 100%); type: functional; settings: Homo sapiens, HT-29, 48 h; read-out: Activity; procedure, shortened: as §1
HT-29 [23] = assay: Cytotoxicity against human HT-29 cells assessed as cell viability at 100 uM after 48 hrs under hypoxic conditions by MTT assay (reference value: 100%); type: functional; settings: Homo sapiens, HT-29, 48 h; read-out: Activity; procedure, shortened: as §1
HT-29 [24] = assay: Cytotoxicity against human HT-29 cells assessed as cell viability at 200 uM after 48 hrs under hypoxic conditions by MTT assay (reference value: 100%); type: functional; settings: Homo sapiens, HT-29, 48 h; read-out: Activity; procedure, shortened: as §1
Carbonic anhydrase 2 = Carbonic anhydrase 2 (Homo sapiens, UniProt P00918); assay: Inhibition of carbonic anhydrase 2 (unknown origin) preincubated for 15 mins by stopped flow CO2 hydration assay
Homo sapiens = species on record: Homo sapiens; assay: Selectivity ratio of Ki for carbonic anhydrase 2 (unknown origin) to Ki for carbonic anhydrase 9 (unknown origin)
MDA-MB-231 [25] = assay: Potency index, ratio of cytotoxicity against human MDA-MB-231 cells assessed as reduction in cell viability at 100 uM after 48 hrs under hypoxic conditions by MTT assay to cytotoxicity against human MDA-MB-231 cells assessed as reduction in cell viability at 100 uM after 48 hrs under normoxic conditions by MTT assay; type: functional
HT-29 [26] = assay: Cytotoxicity against human HT-29 cells assessed as cell viability at 300 uM after 48 hrs under hypoxic conditions by MTT assay (reference value: 100%); type: functional; settings: HT-29, 48 h, read-out: Activity

Compound	Ki (Carbonic anhydrase 9)	Ki (Carbonic anhydrase 12)	Activity (HT-29 [1])	IC50 (HT-29 [1])	Activity (MDA-MB-231 [2])	IC50 (MDA-MB-231 [2])	Activity (PC-3 [3])	IC50 (PC-3 [3])	Activity (HT-29 [4])	IC50 (HT-29 [4])	Activity (MDA-MB-231 [5])	IC50 (MDA-MB-231 [5])	Activity (PC-3 [6])	IC50 (PC-3 [6])	viability at 200 µM (MDA-MB-231 [7])	viability at 30 µM (MDA-MB-231 [8])	viability at 100 µM (MDA-MB-231 [9])	viability at 200 µM (MDA-MB-231 [10])	viability at 100 µM (MDA-MB-231 [11])	viability at 30 µM (MDA-MB-231 [12])	other results
Cc1cc(C)[n+](-c2cc(S(N)(=O)=O)cc([N+](=O)[O-])c2O)c(C)c1.[O-][Cl+3]([O-])([O-])[O-]	0.15 µM	0.22 µM	Dose-dependent effect	> 200 µM	Dose-dependent effect	< 30 µM	Dose-dependent effect	140 µM	Dose-dependent effect	> 200 µM	Dose-dependent effect	> 200 µM	Dose-dependent effect	> 200 µM	98.3%	40.7%	2.9%	4%	111%	98.9%	viability at 30 µM (PC-3 [13]): 77.4%; viability at 100 µM (PC-3 [14]): 58%; viability at 200 µM (PC-3 [15]): 50.3%; viability at 30 µM (PC-3 [16]): 97.7%; viability at 100 µM (PC-3 [17]): 104%; viability at 200 µM (PC-3 [18]): 88.9%; viability at 30 µM (HT-29 [19]): 101%; viability at 100 µM (HT-29 [20]): 97.2%; viability at 200 µM (HT-29 [21]): 89.4%; viability at 30 µM (HT-29 [22]): 72.2%; viability at 100 µM (HT-29 [23]): 62.5%; viability at 200 µM (HT-29 [24]): 59.4%
NS(=O)(=O)c1cc(NC(=O)Nc2ccc(C(F)(F)F)cc2)c(O)c([N+](=O)[O-])c1	0.63 µM	0.95 µM	–	–	–	–	–	–	–	–	–	–	–	–	–	–	–	–	–	–	Ki (Carbonic anhydrase 2): 0.2 µM
NS(=O)(=O)c1cc(NC(=O)Nc2cc(C(F)(F)F)cc(C(F)(F)F)c2)c(O)c([N+](=O)[O-])c1	0.34 µM	0.46 µM	Dose-dependent effect	60.2 µM	Dose-dependent effect	196 µM	Dose-dependent effect	68.6 µM	Dose-dependent effect	133 µM	Dose-dependent effect	63.2 µM	Dose-dependent effect	70.6 µM	20.2%	106%	101%	45.8%	19.8%	100%	Ratio Ki (Homo sapiens): 5; viability at 30 µM (PC-3 [13]): 118%; viability at 100 µM (PC-3 [14]): 23.4%; viability at 200 µM (PC-3 [15]): 20.9%; viability at 30 µM (PC-3 [16]): 109%; viability at 100 µM (PC-3 [17]): 20.1%; viability at 200 µM (PC-3 [18]): 19.6%; viability at 30 µM (HT-29 [19]): 102%; viability at 100 µM (HT-29 [20]): 22.7%; viability at 30 µM (HT-29 [22]): 98.6%; viability at 100 µM (HT-29 [23]): 63.6%; Ratio (MDA-MB-231 [25]): 4; viability at 300 µM (HT-29 [26]): 25.6%
Nc1cc(S(N)(=O)=O)cc([N+](=O)[O-])c1O	0.21 µM	0.2 µM	Dose-dependent effect	> 200 µM	Dose-dependent effect	> 200 µM	Dose-dependent effect	> 200 µM	Dose-dependent effect	> 200 µM	Dose-dependent effect	> 200 µM	Dose-dependent effect	> 200 µM	60.2%	93%	81.4%	78.8%	72.8%	81.3%	viability at 30 µM (PC-3 [13]): 69.7%; viability at 100 µM (PC-3 [14]): 91.8%; viability at 200 µM (PC-3 [15]): 92.3%; viability at 30 µM (PC-3 [16]): 81.8%; viability at 100 µM (PC-3 [17]): 58.4%; viability at 200 µM (PC-3 [18]): 55.3%; viability at 30 µM (HT-29 [19]): 95.7%; viability at 100 µM (HT-29 [20]): 107%; viability at 200 µM (HT-29 [21]): 105%; viability at 30 µM (HT-29 [22]): 108%; viability at 100 µM (HT-29 [23]): 93.2%; viability at 200 µM (HT-29 [24]): 100%
